A word on the inhibition: it is the change of the read-out against control, counted positive when it falls.

Active and inactive are the calls of the source.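 How the source made its calls, unless noted: active means inhibition of the reporter signal at or above 50%; inactive means inhibition below 50%.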

The nature of test [1]: inhibitors of TNFa-induced NFkB p65 translocation, primary screen, imaging, HUVEC, MLSMR starter and 10KST1 sets (AID 438;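 active means inhibition above 20% together with a positive visual image hit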;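 further: compound added about 3h40 before a 20 min TNFalpha stimulation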;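 on inhibition: signal is the nuclear over cytoplasmic p65 intensity ratio per well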). The settings on record: HUVEC TNFa-induced p65 nuclear translocation; cell count: measured here: nuclei count (cytotoxicity indicator), at 2.08 µM; inhibition: at 2 µM, stronger effect = higher value, 0% TNFa-plus-vehicle, 100% no-TNFa wells.
Test [2] is described as follows: inhibitors of mutant huntingtin aggregation, primary screen, imaging, exon1htt(103Q)mCFP cells, high-content imaging (AID 483;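 active means visual image review flags a hit and inhibition of aggregation exceeds 20%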;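 further: compound exposure lasted 3 days before fixation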;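 on nuclei count: percent of the per-plate median nuclei count of sample wells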). The settings on record: exon1htt(103Q)mCFP cell line, aggregate imaging, at 2 µM; inhibition of aggregation: stronger effect = higher value; nuclei count: measured here: cell count, toxicity.
Test [3] can be described thus: inhibitors of E-selectin induction by TNFa, primary screen, imaging, HUVEC, immunofluorescence, MLSMR starter and 10KST1 sets (AID 487;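 active means visually confirmed hit in the image check and inhibition above 20%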;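 on inhibition: signal is fraction of cell area covered by stained E-selectin grains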;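 on nuclei count: 100% = median nuclei count of all wells on the same plate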). Conditions: HUVEC TNFalpha-induced E-selectin immunofluorescence imaging, at 2 µM; inhibition: stronger effect = higher value; nuclei count: measured here: cell number, toxicity.
Test [4] deals with Voltage-gated potassium channel subunit beta-2 (Rattus norvegicus) (UniProt P62483). The test is described as follows: KvBeta enzyme negative modulators, primary screen, biochemical, NADPH fluorescence (AID 622;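 active means fluorescence slope higher than the sample average by over 3 SD, cut at about -0.22 in these data, passing the limit was not always enough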;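 further: slope of raw intensity against log time taken from 70 to 1610 s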). The settings on record: recombinant KvBeta, 4-cyanobenzaldehyde reduction, at 10 µM, stronger effect = higher value.
The target is the same in test [5]. The test is described as follows: KvBeta positive modulators, primary screen, biochemical, NADPH fluorescence (AID 623;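 active means NADPH fluorescence slope more negative than the mean of all samples by about 3 SD, 99.7% confidence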;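 further: fluorescence intensity change per second fitted from 20 to 320 s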). The settings on record: Recombinant KvBeta, NADPH fluorescence decrease slope, 10 min; at 10 µM; stronger effect = lower value.
Test [6] addresses Muscarinic acetylcholine receptor M4 (Homo sapiens) (UniProt P08173). The test is described as follows: compounds altering M4/GIRK thallium flux, either direction, primary screen, M4 allosteric agonist project, cell-based, HEK293 M4/GIRK, BTC-AM (AID 625;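 active means fluorescence slope after compound addition differing from the mean of all tested samples at 99.7% confidence, mostly higher but some lower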;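 further: thallium influx through GIRK channels coupled to M4 in HEK293 cells with BTC-AM dye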). The settings on record: at 10 µM, actives lie on both sides. The gist of the method:
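assay system = HEK293 cells with M4 receptor and GIRK channels | medium = pH 7.3 thallium assay buffer | doses = 10 µM final, single point | timing = cells overnight at 37 °C, BTC-AM loading 1 h, reads 2 min total | signal = BTC-AM fluorescence, 1 Hz kinetic reads | read-out = post-addition slope, 15–24 s, of baseline-normalized fluorescence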

Test [7] is described as follows: inhibitors of Sendai virus-induced IRF3 signaling, primary screen, TLR/RLR signaling modifier project, cell-based, Sendai virus stimulus, luciferase, 10K MLSCN set (AID 602276;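 active means inhibition at or above 50% at 10 µM; inactive means inhibition below 50%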;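 further: firefly luciferase from ISG56 promoter only with Renilla not read in this screen; 0% = Sendai virus plus DMSO and 100% = medium plus DMSO without virus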). The settings on record: HEK293 RL24 IRF3 luciferase reporter, at 10 µM, stronger effect = higher value. For orientation: In a reporter assay the amount or activity of a reporter protein is the signal.

Test [8] in a line: inhibitors of poly I:C-induced TLR3 signaling, primary screen, cell-based, poly I:C stimulus, luciferase, 10K MLSCN set (AID 602277). The settings on record: HEK293-TLR3 RL24 IRF3 luciferase reporter, at 10 µM, stronger effect = higher value.

Chain of Voltage-gated potassium channel subunit beta-2 (Rattus norvegicus) (P62483 whole entry, looked up): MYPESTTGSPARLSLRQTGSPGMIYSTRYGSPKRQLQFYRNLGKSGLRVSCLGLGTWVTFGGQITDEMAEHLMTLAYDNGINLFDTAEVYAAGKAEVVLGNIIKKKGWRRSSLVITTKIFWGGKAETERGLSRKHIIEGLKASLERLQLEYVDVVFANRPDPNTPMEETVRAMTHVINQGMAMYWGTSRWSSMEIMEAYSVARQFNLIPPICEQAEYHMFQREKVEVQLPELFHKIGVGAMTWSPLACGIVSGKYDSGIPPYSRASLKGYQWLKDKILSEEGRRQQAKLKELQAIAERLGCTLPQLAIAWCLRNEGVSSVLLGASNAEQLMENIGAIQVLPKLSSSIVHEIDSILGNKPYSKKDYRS
Chain of Muscarinic acetylcholine receptor M4 (Homo sapiens) (P08173 whole entry, looked up): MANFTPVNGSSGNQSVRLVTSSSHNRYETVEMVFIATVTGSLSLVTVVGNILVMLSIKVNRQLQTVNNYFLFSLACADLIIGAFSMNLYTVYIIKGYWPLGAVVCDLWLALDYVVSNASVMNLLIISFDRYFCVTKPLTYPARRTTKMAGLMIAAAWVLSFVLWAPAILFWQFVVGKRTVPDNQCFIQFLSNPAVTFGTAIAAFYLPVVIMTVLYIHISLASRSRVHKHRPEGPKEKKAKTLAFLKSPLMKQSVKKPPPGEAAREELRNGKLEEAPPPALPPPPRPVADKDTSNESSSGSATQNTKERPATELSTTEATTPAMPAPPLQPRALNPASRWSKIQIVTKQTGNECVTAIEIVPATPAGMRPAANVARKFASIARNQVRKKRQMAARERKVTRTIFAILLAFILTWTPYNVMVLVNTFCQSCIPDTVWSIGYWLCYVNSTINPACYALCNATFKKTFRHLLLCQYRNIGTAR

On to `O=C(c1ccc(-c2cccc(C(F)(F)F)c2)o1)N1CCOCC1`, for which, in test [1], the cell count is 482. Besides, the inhibition in test [1] is 4.3% (inactive); in test [3], 10.8% (inactive); in test [7], -39.9% (inactive); in test [8] it was -93.2% (inactive). Besides, the inhibition of aggregation in test [2] was -17.9% (inactive). For the same compound, the nuclei count in test [2] came out at 117%; in test [3], 99.9%. Further, the fluorescence slope in test [4] is -0.544 (inactive); in test [6], 0.00523 (inactive). Further, in test [5], the NADPH fluorescence slope is -3.4e-05 (inactive).
As for `O=C(CCSc1ccccc1)N1CCN(C(=O)c2ccco2)CC1`, in test [1], the cell count is 462. Moreover, the inhibition was -11.1% (inactive) in test [1], -29.7% (inactive) in test [3], -23.3% (inactive) in test [7] and -56% (inactive) in test [8]. For the same compound, in test [2], the inhibition of aggregation was 2% (inactive). Moreover, the nuclei count in test [2] turned out to be 102%; in test [3], 97.1%. Besides, the results for the fluorescence slope in test [4] and in test [6] were -0.603 (inactive) and 0.0052 (inactive), respectively. Besides, the NADPH fluorescence slope in test [5] is -3.1e-05 (inactive).
With `CC(=O)N1CCc2cc(S(=O)(=O)NC(CC(C)C)C(=O)N3CCn4c3nc3ccccc34)ccc21` (centres undefined), the cell count in test [1] came to 292. Further, the inhibition was 3.6% (inactive) in test [1], 22.8% (inactive) in test [3], 10.1% (inactive) in test [7] and 9.41% (inactive) in test [8]. Besides, the inhibition of aggregation in test [2] is 8.8% (inactive). The nuclei count in test [2] was 104%; in test [3], 63%. For the same compound, the values for the fluorescence slope in test [4] and in test [6] were -0.329 (inactive) and 0.0063 (inactive), respectively. Moreover, the NADPH fluorescence slope in test [5] is 5e-05 (inactive).
With `O=C1CC(c2cccc(Cl)c2)CC(O)=C1C=NCCCO` (centres undefined), the cell count in test [1] worked out at 498. The inhibition in test [1] is -18.1% (inactive); in test [3] it was 28.3% (inactive); in test [7] it was 16.7% (inactive); in test [8] it was 20.9% (inactive). Besides, the inhibition of aggregation in test [2] was 0.4% (inactive). For the same compound, the nuclei count in test [2] was 87.3%; in test [3] it was 98.3%. The fluorescence slope in test [4] is -0.393 (inactive); in test [6], 0.00604 (inactive). For the same compound, the NADPH fluorescence slope in test [5] was 4.1e-05 (inactive).
As for `COc1ccccc1-n1cnnc1SCC(=O)c1ccc[nH]1`, the cell count in test [1] amounted to 544. The inhibition in test [1] is 6.1% (inactive); in test [3], 17.5% (inactive); in test [7] it was 9.86% (inactive); in test [8] it was 10.8% (inactive). Also, the inhibition of aggregation in test [2] was 6.1% (inactive). Moreover, the nuclei count in test [2] is 96.8%; in test [3] it was 77.8%. Further, the fluorescence slope in test [4] was -0.532 (inactive); in test [6], 0.00668 (inactive). In addition, the NADPH fluorescence slope in test [5] was -4.3e-05 (inactive).
As to `COC(=O)c1ccccc1NC(=O)c1noc2c1CC(C(C)(C)C)CC2` (centres undefined), the cell count in test [1] was 216. Further, the inhibition in test [1] is 4.9% (inactive); in test [3], -31.4% (inactive); in test [7], 8.65% (inactive); in test [8], 4.53% (inactive). The inhibition of aggregation in test [2] was 0.9% (inactive). Besides, the values for the nuclei count in test [2] and in test [3] were 104% and 116%, respectively. In addition, the fluorescence slope was -0.559 (inactive) in test [4] and 0.00974 (inactive) in test [6]. In test [5], the NADPH fluorescence slope was -3.2e-05 (inactive).
On to `S=c1[nH]nc(COc2ccccc2)n1C1CCCCC1`, for which the cell count in test [1] was 552. The inhibition in test [1] was 8% (inactive); in test [3], 48.2% (inactive); in test [7], -4.8% (inactive); in test [8], 10.9% (inactive). The inhibition of aggregation in test [2] was 18.7% (inactive). For the same compound, the nuclei count was 91.7% in test [2] and 105% in test [3]. Besides, the fluorescence slope in test [4] is -0.553 (inactive); in test [6], 0.0103 (inactive). In test [5], the NADPH fluorescence slope was -3e-06 (inactive).
For the compound `CNC(=O)CN(C#N)c1nc(N(C)C)nc(N(C)C)n1`, in test [1], the cell count amounted to 349. The inhibition in test [1] was -2.3% (inactive); in test [3], -47.6% (inactive); in test [7] it was 6.17% (inactive); in test [8], 10.6% (inactive). Besides, the inhibition of aggregation in test [2] is 5.1% (inactive). The values for the nuclei count in test [2] and in test [3] were 92.5% and 114%, respectively. Besides, the fluorescence slope in test [4] is -0.553 (inactive); in test [6] it was 0.00632 (inactive). The NADPH fluorescence slope in test [5] was -2.5e-05 (inactive).
Consider `O=c1oc(-c2ccco2)nc2ccccc12`, for which the cell count in test [1] is 460. Besides, the inhibition in test [1] is 1% (inactive); in test [3], -332% (inactive); in test [7], 13.9% (inactive); in test [8], 15.3% (inactive). Moreover, the inhibition of aggregation in test [2] was 2.1% (inactive). In addition, the nuclei count in test [2] stood at 92.5%; in test [3], 132%. In addition, the fluorescence slope in test [4] is -0.559 (inactive); in test [6] it was 0.00609 (inactive). The NADPH fluorescence slope in test [5] is -4.2e-05 (inactive).

The record behind these values is PubChem BioAssay.
